M5 PAM – CHRM5 positive allosteric modulation; P08912; CHO-K1 hM5, Fluo-8 calcium, ACh EC20 PAM; 0% = ACh EC20, 100% = ACh EC100; activation, % at 3 µM; 360,000 compounds, 0.3% hits;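 active means activation above the run cutoff, the mean activation of all test compounds plus 3 SD, cut at about 18% in these data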
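system = human M5 receptor in CHO-K1 cells | compound = one concentration, 3 µM final (nominal) | schedule = Post-acetylcholine fluorescence recording 140 s | signal = Fluo-8 calcium dye fluorescence, kinetic read | benchmarks = low control EC20 acetylcholine (0%), high control EC100 acetylcholine (100%) | repeats = singlicate, one well per test compound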
M4 antag – antagonists of human muscarinic M4 receptor (CHRM4); P08173; CHO-hM4 cells, ACh EC80, Fluo-8 calcium fluorescence; inhibition, % at 3 µM; 360,000 compounds, 0.73% hits;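 active means inhibition above its plate's cutoff, the mean inhibition of sample wells plus 3 SD, cut at about 27% in these data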
Target sequence (P08173 whole entry, looked up): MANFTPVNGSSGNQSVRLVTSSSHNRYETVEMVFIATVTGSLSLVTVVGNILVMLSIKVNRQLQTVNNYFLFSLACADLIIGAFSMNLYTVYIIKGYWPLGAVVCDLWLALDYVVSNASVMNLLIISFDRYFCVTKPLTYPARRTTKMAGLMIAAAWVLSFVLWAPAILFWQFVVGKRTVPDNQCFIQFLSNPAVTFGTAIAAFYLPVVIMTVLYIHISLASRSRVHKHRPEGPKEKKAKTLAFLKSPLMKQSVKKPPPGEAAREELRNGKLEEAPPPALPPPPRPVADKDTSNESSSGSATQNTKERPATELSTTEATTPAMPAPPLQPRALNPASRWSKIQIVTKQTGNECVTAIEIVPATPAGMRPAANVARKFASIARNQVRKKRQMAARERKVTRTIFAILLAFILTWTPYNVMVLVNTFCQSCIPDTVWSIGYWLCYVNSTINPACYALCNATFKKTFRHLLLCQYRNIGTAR
CHRM4 PAM – CHRM4 positive allosteric modulation; P08173; CHO-K1 hM4/Gqi5, Fluo-8 calcium fluorescence, ACh EC20; 0% = ACh EC20, 100% = maximal ACh; activation, % at 3 µM; 360,000 compounds, 0.4% hits; AID 624126;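 active means activation above its plate's cutoff, the mean activation of sample wells plus 3 SD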
CHRM4 agonist – CHRM4 agonism in calcium assay. P08173. CHO-K1 hM4/Gqi5, Fluo-8 calcium fluorescence; vehicle 0%, full acetylcholine response 100%. activation, % at 3 µM. 360,000 compounds, 0.14% hits;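 active means activation above the run mean over all test wells plus 3 SD, cut at about 32% in these data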;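 further: peak over basal fluorescence ratio per well then scaled between controls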
M5 ag – agonists of human muscarinic M5 receptor (CHRM5). P08912. activation, % at 3 µM. 360,000 compounds, 0.19% hits. AID 624037. CHO-K1 hM5 cells, Fluo-8 calcium fluorescence; 0% DMSO wells, 100% maximal acetylcholine response;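 active means activation above the run's mean over test compounds plus 3 SD, cut at about 23% in these data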;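 further: signal is peak over basal fluorescence ratio across the kinetic read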
CHRM5 antagonist – CHRM5 antagonism in calcium assay | CHO-hM5 cells, Fluo-8 calcium fluorescence, ACh EC80 | inhibition, % at 3 µM | 360,000 compounds, 0.59% hits;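 active means inhibition above a per-plate cutoff, the mean of that plate's test compounds plus 3 SD, cut at about 27% in these data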
A number is an active result; 0 = inactive. A selection: hits, their analogues and other compounds. The true share with any hit is near 1.8%.

SMILES	M5 PAM	M4 antag	CHRM4 PAM	CHRM4 agonist	M5 ag	CHRM5 antagonist
Cc1cc(=O)[nH]c2c1c(-c1ccccc1)nn2C	0	100	0	0	0	0
COc1ccc(C2CC(=O)c3cnn(-c4nc(C)cc(C)n4)c3C2)cc1OC (configuration not stated)	44	0	0	0	0	0
CCn1c(NCc2ccccn2)nc2c1c(=O)n(C)c(=O)n2C	0	0	40	0	0	0
Cc1cccc(NC(=O)CSCC(=O)NNC(=O)c2ccoc2C)c1	0	0	22.6	0	0	0
CN1C(CC(=O)Nc2ccc(Cl)cc2Cl)c2ccccc2CC1(C)C (configuration not stated)	0	29	0	0	0	0
CCC1(c2ccccc2)NC(=O)N(CC(=O)Nc2ccccc2C(=O)NC2CC2)C1=O (configuration not stated)	0	0	0	0	0	0
O=C(c1ccc2[nH]c(=O)c(=O)[nH]c2c1)N1CCc2ccccc2C1	0	0	0	0	0	0
Cn1cccc1/C=N/n1c(-c2ccco2)n[nH]c1=S	0	0	0	0	0	0
CCOC(=O)C1(CCOC)CCCCC1=O (configuration not stated)	0	0	0	0	0	0
CC(C)[C@H]1C=C(C(=O)O)O[C@@H](OCCCCO)C1	0	0	0	0	0	0
CC1CC(C)CN(CCCNC(=O)CN2C(=O)COc3ccc(S(=O)(=O)N4CCOCC4)cc32)C1 (configuration not stated)	0	0	0	0	0	0
COc1cccc(OC)c1C(=O)Nc1cccc(S(=O)(=O)Nc2ccccc2Cl)c1	0	0	0	0	0	0
Cc1nn(CC(=O)Nc2nccs2)c(C)c1[N+](=O)[O-]	0	0	0	0	0	0
Nc1nonc1NN=C1CCCCC1	21	0	0	0	0	0
CCOC(=O)CSc1nc(C)nc2c1sc1nc(C)c(C(C)=O)c(-c3ccc(OC)cc3)c12	0	0	20	0	0	0
N#Cc1cccc(C(=O)Nc2ccccc2C(=O)NC2CC2)c1	0	0	0	0	0	0
Cc1nnc2ccc(Oc3ccc(-c4ccccc4)cc3)nn12	0	0	0	0	0	34
CC(=O)c1c(C)[nH]c(C(=O)OCC(=O)Nc2ccc3c(c2)OCCO3)c1C	0	0	0	0	0	0
COc1ccc([N+](=O)[O-])cc1CSc1nnc(NC(C)=O)s1	0	0	0	0	0	0
CCCCc1cc(=O)oc2cc(OCc3cc(OC)c(OC)c(OC)c3)c(Cl)cc12	0	0	16	0	0	0
COc1ccc(C)c2sc(N(CCCN(C)C)C(=O)c3ccc4c(c3)OCCO4)nc12	0	54	67	0	0	0
Cc1ccc(NS(=O)(=O)c2ccc(OCC(=O)Nc3cccc([N+](=O)[O-])c3)c(C)c2)cc1	0	30	0	0	0	0
Cc1ccc(S(=O)(=O)NCCN2CCNC2=O)cc1	0	0	34	0	0	0
COc1ccc(N=C2C(=O)Nc3ccccc32)cc1	0	0	0	0	0	0
CCOc1ccc(CNc2nc3ccccc3n2C)cc1	21	0	0	0	0	0
SMILES	M5 PAM	M4 antag	CHRM4 PAM	CHRM4 agonist	M5 ag	CHRM5 antagonist
O=C(CCSc1ccccc1)Nc1ccc(OCc2ccccc2)cc1	0	0	0	0	0	0
CSCc1nnc(NC(=O)c2ccc(S(=O)(=O)N(C)C)cc2)o1	19	0	0	0	0	0
CCCc1cc(C(=O)OC)c2ccccc2n1	0	0	0	0	0	0
O=C(CCCCCn1c(=S)[nH]c2cc3c(cc2c1=O)OCO3)N1CCN(C2CCCCC2)CC1	0	0	0	0	0	31
O=C(c1ccc(F)cc1)N1CCCN(c2nc(-c3ccccc3)ns2)CC1	20	0	0	0	0	0
O=C(O)C1CCCCC1C(=O)Nc1ccc(S(=O)(=O)N2CCOCC2)cc1 (configuration not stated)	0	0	0	0	0	0
O=C(Nc1nccs1)c1sc2cc(Cl)ccc2c1Cl	23	0	25	0	0	0
CCCCN(CC)C(=O)c1n[nH]c(=O)c2ccccc12	25.3	0	0	0	0	0
O=C(CN1CCN(c2ccccc2)CC1)Nc1ccc(-n2cnnn2)cc1	0	30	0	0	0	0
CC(=O)Nc1cccc(-c2ccnc3c2CC(C)(C(=O)Nc2cccnc2)O3)c1 (configuration not stated)	0	0	0	0	0	0
COc1ccc(CC2(CO)CCN(CC3=Cc4cc(Cl)ccc4OC3)CC2)cc1	0	29	0	0	0	0
C=CCN(C(=O)c1ccc2snnc2c1)c1ccccc1	0	0	0	0	0	0
COc1ccc(-c2cc(C(=O)N(C)Cc3cccc(OC)c3OC)c3ccccc3n2)cc1OC	0	0	0	0	0	0
CCOC(=O)c1cn(Cc2ccccc2)c(C(=O)OC(C)(C)C)c1O	0	0	0	80.9	0	0
COc1ccc2c(c1)[nH]c1c(N3CCN(Cc4ccc5c(c4)OCO5)CC3)ncnc12	0	0	0	0	0	32
COc1cccc(NC(=O)CN(C)CC(=O)NCc2ccco2)c1	0	0	0	0	0	0
Nc1sc(-c2ccccc2)c(Cc2ccccc2)c1C(=O)O	0	0	0	0	0	0
C[C@H](O)[C@@H]1C(=O)N2CCc3c([nH]c4ccccc34)[C@@H]2C[C@@H]1N(C)Cc1ccc(Cl)cc1	0	0	0	0	0	0
Cc1occc1C(=O)N1CCCC(CCC(=O)NCc2ccc(F)c(F)c2)C1 (configuration not stated)	0	0	0	0	0	0
O=C(NC1CCCCC1)C(CCc1ccccc1)N1CCc2ccccc2C1 (configuration not stated)	0	0	0	0	0	0
Cc1ccc(CNC(=O)[C@H]2O[C@@H](n3ccc(N)nc3=O)[C@H](O)[C@@H]2O)o1	0	0	20	0	0	0
CCOC(=O)COc1coc(CN2CCN(c3ccccc3)CC2)cc1=O	0	0	0	0	0	0
CCOC(=O)c1sc2nc(C)nc(NCc3cccnc3)c2c1C	0	0	0	0	0	0
COc1ccc(C(=O)Nc2cccnc2)cc1S(=O)(=O)N1CCOCC1	20	0	0	0	0	0
CCOc1cccc(C2C(C(=O)c3cccs3)=C(O)C(=O)N2Cc2cccnc2)c1 (configuration not stated)	29	0	0	0	0	0
